Test results: ChEMBL document CHEMBL3108663, “Cembrane-type diterpenoids from the Chinese liverworts Chandonanthus hirtellus and C. birmensis” (J Nat Prod, 2014)

How the values were obtained:
Type in all cases: functional, cell-based
[1] = tested on: NCI-H1299; assay: Cytotoxicity against human NCI-H1299 cells after 24 hrs by MTT assay; conditions: NCI-H1299, 24 h
Outline: (§1)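 Cells plated 24 h before treatment, then exposed continuously to a range of compound concentrations for 24 h. MTT added and incubated 4 h at 37 °C under 5% CO2. Absorbance read at 570 nm. IC50 taken from plotted results with untreated cells set at 100%. Run at least three times; means ± SD of triplicates.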

[2] = tested on: PC-3; assay: Cytotoxicity against human PC3 cells after 24 hrs by MTT assay; conditions: PC-3, 24 h; outline: as §1
[3] = tested on: NCI-H292; assay: Cytotoxicity against human NCI-H292 cells after 24 hrs by MTT assay; conditions: NCI-H292, 24 h; outline: as §1
[4] = Cytotoxicity against human A172 cells after 24 hrs by MTT assay; conditions: A 172, 24 h; outline: as §1
[5] = tested on: DU-145; assay: Cytotoxicity against human DU145 cells after 24 hrs by MTT assay; conditions: DU-145, 24 h; outline: as §1
[6] = Cytotoxicity against rat PC12 cells after 24 hrs by MTT assay; conditions: PC-12, 24 h; outline: as §1
[7] = tested on: A549; assay: Cytotoxicity against human A549 cells after 24 hrs by MTT assay; conditions: A549, 24 h; outline: as §1

CC(C)=C1CC[C@]2(C)CC[C@]3(O[C@H](C[C@H]3C)C[C@]3(C)O[C@H]3C1=O)O2
IC50 [1]: > 50 µM | IC50 [2]: > 50 µM | IC50 [3]: 48.1 µM | IC50 [4]: > 50 µM | IC50 [5]: > 50 µM | IC50 [6]: > 50 µM | IC50 [7]: > 50 µM

CC(=O)O[C@@]1(C)CCC(=O)[C@@H](C)CCC[C@]2(C)O[C@H]2C(=O)C(=C(C)C)CC1
IC50 [1]: 17.2 µM | IC50 [2]: 24.3 µM | IC50 [3]: 21.4 µM | IC50 [4]: 23.1 µM | IC50 [5]: 43.7 µM | IC50 [6]: 24.5 µM | IC50 [7]: 31.1 µM

CC(=O)O[C@@]1(C)CCC/C(C)=C/CC[C@@]2(C)O[C@@H]2C(=O)C(=C(C)C)CC1
IC50 [1]: 41.6 µM | IC50 [2]: > 50 µM | IC50 [3]: > 50 µM | IC50 [4]: > 50 µM | IC50 [5]: > 50 µM | IC50 [6]: 47.1 µM | IC50 [7]: > 50 µM

CC(=O)O[C@H]1C[C@]2(C)O[C@H]2CC/C(C)=C/[C@@H](OC(C)=O)[C@]2(C)[C@@H]1[C@H]([C@]1(C)CO1)C[C@@H]2OC(C)=O
IC50 [1]: > 50 µM | IC50 [2]: > 50 µM | IC50 [3]: > 50 µM | IC50 [4]: > 50 µM | IC50 [5]: > 50 µM | IC50 [6]: > 50 µM | IC50 [7]: > 50 µM

CC(=O)O[C@@]1(C)CCC(=O)[C@H](C)CCC[C@]2(C)O[C@H]2C(=O)C(=C(C)C)CC1
IC50 [1]: 19.5 µM | IC50 [2]: 44.9 µM | IC50 [3]: 38.9 µM | IC50 [4]: 31.9 µM | IC50 [5]: > 50 µM | IC50 [6]: 43.8 µM | IC50 [7]: > 50 µM

CC(C)[C@H]1CC[C@]2(C)C[C@]3(O)C(=CC(=O)[C@H]3C)[C@@H](C)CC[C@@H]12 [ANADENSIN]
IC50 [1]: 34.7 µM | IC50 [2]: > 50 µM | IC50 [3]: > 50 µM | IC50 [4]: > 50 µM | IC50 [5]: > 50 µM | IC50 [6]: 31.1 µM | IC50 [7]: > 50 µM

CC(=O)O[C@@]1(C)C/C=C2\O[C@H](C[C@@H]2C)C[C@]2(C)O[C@H]2C(=O)C(=C(C)C)CC1
IC50 [1]: 28.3 µM | IC50 [2]: > 50 µM | IC50 [3]: > 50 µM | IC50 [4]: > 50 µM | IC50 [5]: > 50 µM | IC50 [6]: 41.1 µM | IC50 [7]: > 50 µM

CC(=O)O[C@@]1(C)CCC(=O)/C(C)=C/CC[C@]2(C)O[C@H]2C(=O)C(=C(C)C)CC1
IC50 [1]: 40.3 µM | IC50 [2]: > 50 µM | IC50 [3]: 48.7 µM | IC50 [4]: 37.3 µM | IC50 [5]: > 50 µM | IC50 [6]: 40.6 µM | IC50 [7]: > 50 µM

CC(=O)O[C@]1(C)CCC(=C(C)C)C(=O)[C@@H]2O[C@@]2(C)CC/C=C(\C)[C@H](O)CC1
IC50 [1]: 20.9 µM | IC50 [2]: > 50 µM | IC50 [3]: > 50 µM | IC50 [4]: > 50 µM | IC50 [5]: > 50 µM | IC50 [6]: 30.2 µM | IC50 [7]: 21.5 µM

CC(C)=C1CC[C@]2(C)CC[C@]3(O[C@H](C[C@@H]3C)C[C@]3(C)O[C@H]3C1=O)O2
IC50 [1]: > 50 µM | IC50 [2]: > 50 µM | IC50 [3]: > 50 µM | IC50 [4]: > 50 µM | IC50 [5]: > 50 µM | IC50 [6]: 36.4 µM | IC50 [7]: > 50 µM

CC(=O)O[C@]1(C)CCC(=C(C)C)C(=O)[C@@H]2O[C@@]2(C)C[C@H]2C[C@H](C)[C@@](O)(CC1)O2
IC50 [1]: 23.5 µM | IC50 [2]: > 50 µM | IC50 [3]: > 50 µM | IC50 [4]: > 50 µM | IC50 [5]: > 50 µM | IC50 [6]: 37.1 µM | IC50 [7]: > 50 µM
